Assay results reported in ChEMBL document CHEMBL4428115, “Molecular docking studies, biological and toxicity evaluation of dihydroisoquinoline derivatives as potential anticancer agents” (Bioorg Med Chem, 2016).
The source made the active and inactive calls. The rule behind the calls is not given here.

Key:
[1] = Selectivity index, ratio of IC50 for mouse BALB/3T3 cells to IC50 for human PC3 cells; assay type: toxicity; details: BALB/3T3 cells versus PC3 cells, read-out: Ratio IC50
HL-60 = assay: Decrease in mitochondrial membrane potential in human HL60 cells at 3 ug/ml after 24 hrs using JC-1 staining based flow cytometry relative to control; assay type: functional, cell-based
How it was run: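 HL-60 treated 24 h at 3 µg/mL alongside DMSO control; […] for 24 h served as the low-potential control. Cells stained with JC-1 at 10 µg/mL final for 30 min at 37°C in the dark, washed, and analysed by flow cytometry (red aggregates vs green monomers). Three independent experiments, mean ± SD.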

LoVo = assay: Antiproliferative activity against human LoVo cells; assay type: functional, cell-based
[2] = Selectivity index, ratio of IC50 for mouse BALB/3T3 cells to IC50 for human Raji cells; assay type: toxicity; details: BALB/3T3 cells versus Raji cells, read-out: Ratio IC50
[3] = Selectivity index, ratio of IC50 for mouse BALB/3T3 cells to IC50 for human CCRF-CEM cells; assay type: toxicity; details: BALB/3T3 cells versus CCRF-CEM cells, read-out: Ratio IC50
A549 = assay: Antiproliferative activity against human A549 cells; assay type: functional, cell-based
[4] = Antiproliferative activity against HLMEC after 72 hrs by SRB assay; set-up: species or system Homo sapiens
How it was run: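 Adherent cells plated at 1 × 10^4 per well 24 h before treatment, then exposed 72 h to compounds diluted from 20 mg/mL DMSO stock (0.01–1000 µg/mL). Fixed in cold 50% TCA at 4°C for 1 h, stained with 0.4% sulforhodamine B, bound dye extracted with 10 mM Tris, OD at 540 nm. Triplicates, 3–5 experiments; IC50 per experiment, mean ± SD.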

MV4-11 = assay: Antiproliferative activity against human MV411 cells; assay type: functional, cell-based

In the case of CCOC(=O)C1(C(=O)OCC)Cc2cc(OCc3ccccc3)cc(OCc3ccccc3)c2C=N1, the selectivity ratio [1] is reported as 8.5, the Activity (HL-60) is reported as “Active” and the IC50 (LoVo) is reported as 1.1 µM. For the same compound, the selectivity ratio [2] was 59.8, the selectivity ratio [3] was 51.3 and the IC50 (A549) was 13.1 µM. It also gave an IC50 [4] of 6.8 µM and an IC50 (MV4-11) of 64.4 µM.
